Screening data (PubChem BioAssay)
An excerpt weighted towards active compounds, which were near 2.1% of everything screened.
EBNA-1 inh: blocks EBNA-1 binding to DNA | inhibition, % at 14.8 µM | 300,000 tested, 0.34% active | EBNA-1 DNA binding, fluorescence polarization; in the data active = inhibition above about 28%
MLLE-PAM2 inh: blocks PAM2 peptide binding to the PABP1 MLLE domain; P11940; GST-MLLE / FITC-PAM2 fluorescence polarization; inhibition, % at 20 µM; 360,000 tested, 0.36% active; AID 588489; in the data active = inhibition above about 35%, passing the limit was not always enough;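 also: plate controls were DMSO wells with GST-MLLE for no effect and wells lacking GST-MLLE protein for full effect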
PABP FP inh: PABP-poly(A) binding inhibition; inhibition, % at 35 µM; 290,000 tested, 1% active; PABP-poly(A) RNA binding, fluorescence polarization; AID 2014;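 also: calls also rest on retests at 20 µM and on dose response follow-up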
HCV NS3 hel inh: inhibitors of Hepatitis C virus NS3 helicase; inhibition, % at 10.9 µM; NS3 helicase DNA unwinding, Cy5 molecular beacon fluorescence; 290,000 tested, 0.56% active; AID 1800;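 active = inhibition above the mean of all tested compounds plus 3 SD, set per campaign, cut at about 35% in these data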;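 also: 0% = DMSO wells and 100% = thioflavine S control wells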
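Assay system – hepatitis C virus NS3 helicase domain fragment enzyme · Buffer or medium – MOPS pH 6.5, MgCl2, DTT, Tween20, BSA · Reagent – Cy5/quencher beacon DNA duplex and ATP to start · Compound – single 10.9 µM dose · Timing – 1 h at 25 °C · Technique – Cy5 beacon fluorescence read at start and 1 h · Measure – % inhibition of unwinding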
ZTA counter: blocks Epstein-Barr virus ZTA, an EBNA-1 counter-screen. inhibition, % at 11 µM. P03206. ZTA-DNA binding, fluorescence polarization. 320,000 tested, 0.15% active; in the data active = inhibition above about 33%
Target sequence (P03206 whole entry, looked up): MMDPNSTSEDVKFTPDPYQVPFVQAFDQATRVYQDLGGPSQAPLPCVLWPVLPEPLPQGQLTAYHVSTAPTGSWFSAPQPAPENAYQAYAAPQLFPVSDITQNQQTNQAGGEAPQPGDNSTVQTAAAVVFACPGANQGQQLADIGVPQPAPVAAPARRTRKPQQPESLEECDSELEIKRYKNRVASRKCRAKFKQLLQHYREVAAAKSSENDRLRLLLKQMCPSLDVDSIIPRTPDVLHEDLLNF
eIF4H inh: inhibitors of RNA binding by human eIF4H | Q15056 | eIF4H fluorescence polarization binding assay | inhibition, % at 35 µM | 290,000 tested, 0.94% active | AID 2012;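 also: calls also rest on retests at 20 µM and on dose response follow-up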
EBNA-1 confirm: EBNA-1 (EBV) inhibition, confirmation. shares compounds with EBNA-1 inh. Recombinant EBNA-1 DBD, Cy5-DNA fluorescence polarization. inhibition, % at 14.8 µM. 830 tested, 35% active;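 active = mean inhibition across replicates above a set limit taken from the earlier primary screen, cut at about 28% in these data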;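 also: plate controls were EBNA-1 protein with DMSO for no effect and wells lacking EBNA-1 for full effect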
ZTA DNA inh trip: ZTA (EBV) inhibition, triplicate counter-screen; shares compounds with EBNA-1 inh; Zta-ZRE DNA binding, Cy5 fluorescence polarization; inhibition, % at 11.1 µM; 830 tested, under 10 active;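 active = mean inhibition over triplicates above a set limit taken from the primary EBNA-1 screen, cut at about 37% in these data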;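 also: purified full length Zta protein with Cy5 labeled ZRE DNA probe; 0% = Zta with DMSO and 100% = wells lacking Zta protein; inhibitors lower polarization by freeing the labeled DNA probe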
* = called active by the depositor; x = no result shown. Unless noted, no rule for the calls is given here.

SMILES	EBNA-1 inh	MLLE-PAM2 inh	PABP FP inh	HCV NS3 hel inh	ZTA counter	eIF4H inh	EBNA-1 confirm	ZTA DNA inh trip
Cc1cc(C)c(S(=O)(=O)Nc2ccc(C(N)=O)cc2)c(C)c1	1	-1	10	6	0	-4	x	x
COc1ccc(C(=O)COC(=O)c2ccc(NC(=O)c3ccccc3)cc2)cc1	29*	-13	-3	-5	13	-7	-9	7
CCOC(=O)c1c(NC(=O)CN2C(=O)N(C)C3(CCCCC3)C2=O)sc(C(=O)N(C)C)c1C	x	4	x	x	x	x	x	x
COc1cc(/C=C(\CC(=O)O)c2nc3ccccc3s2)cc(OC)c1O	-1	-8	-4	4	-16	-4	x	x
Cc1cccc(NC(=O)CNC(=O)COc2ccc(C(=O)c3ccc(F)cc3)cc2)c1C	41*	-2	2	-5	-18	-6	6	-2
Cc1cc(C)cc(NC(=O)Cn2c(-c3ccccc3Cl)nc3ccccc32)c1	60*	-9	7	13	1	1	-10	-9
COc1ccc(NC(=O)c2cc(-c3cccnc3)nc3c(C)c(C)ccc23)c(OC)c1	33*	-1	10	-1	8	-7	24	-6
CC(C)(C)c1cc(-c2n[nH]c(=S)n2-c2ccccc2F)n[nH]1	0	-3	2	10	4	0	x	x
COc1ccc(NC(=O)c2ccc3c(c2)CCN3S(=O)(=O)c2ccccc2)c(OC)c1	28*	3	3	-13	-1	9	15	5
COc1ccc(C(CNC(=O)C(C)Sc2ccccc2)N2CCOCC2)cc1 (configuration not stated)	x	12	x	x	x	x	x	x
Cc1cccc(C)c1NC(=O)COc1ccc2c(C)c(Cc3ccccc3)c(=O)oc2c1	68*	0	5	1	11	1	7	-5
CCCNC(=O)COC(=O)c1ccc(Cl)c(S(=O)(=O)N2CCCC2)c1	-1	-2	-3	-5	2	9	x	x
Cc1cc(C(=O)N2CC(C)CC(C)C2)n(-c2ccccc2)n1 (configuration not stated)	7	13	-2	-4	14	-6	x	x
COC(=O)c1cn(NC(=O)Cc2ccc(Cl)c(Cl)c2)c(=O)c2ccccc12	44*	4	4	17	-4	-7	25	-8
CCN(CC)CCOC(=O)c1ccc(N/C=C(/C#N)c2nc(-c3ccc4c(c3)OCO4)cs2)cc1	-15	-152	-68	-38	16	-34	x	x
COC(=O)C(C(=O)OC)c1ccc(NC(=O)c2cccc(Cl)c2)cc1	60*	13	-4	9	-3	0	49*	0
O=C(CNC(=O)Cc1ccc(Cl)cc1)NCc1ccco1	2	6	-6	-3	-9	6	x	x
CS(=O)(=O)N1CCCC(C(=O)Nc2ccccc2)C1 (configuration not stated)	-11	3	4	0	-11	-1	x	x
COC(=O)c1ccc(Cn2cnc3c(cnn3-c3ccc(Cl)cc3)c2=O)o1	46*	8	2	-5	-7	5	7	-8
N#CCCn1c(SCC(=O)c2c[nH]c3ccccc23)nc2ccccc21	-7	-57	2	-3	-5	-8	x	x
NS(=O)(=O)c1ccc(NC(=O)c2ccc(S(=O)(=O)N3CCCCC3)cc2)cc1	x	-3	x	x	x	x	x	x
COc1ccccc1CNC(=O)C1CCN(C(=O)N(C)C)CC1	78*	5	-6	5	31	-2	3	3
O=C(CSc1nc2ccccc2c(=O)n1-c1ccccc1)N1CCc2ccccc21	41*	-5	-1	1	13	-1	38*	0
COc1ccc(CNC(=O)CN2C(=O)C3CCCN3c3ncc(Cl)cc32)cc1 (configuration not stated)	29*	-14	-3	-5	20	0	-8	-2
CN(C)C(=O)C[n+]1ccc(C(N)=O)cc1	1	-7	-4	7	13	-4	x	x
SMILES	EBNA-1 inh	MLLE-PAM2 inh	PABP FP inh	HCV NS3 hel inh	ZTA counter	eIF4H inh	EBNA-1 confirm	ZTA DNA inh trip
Cc1ccc(C(=O)c2sc3nc4c(cc3c2N)CCC4)cc1	-4	2	-19	11	-2	-2	x	x
COc1cc(NC(=O)c2cc3ccccc3cc2O)c(OC)cc1Cl	-23	9	12	12	-4	10	x	x
COc1ccccc1C1c2[nH]c3ccccc3c2C[C@H]2C(=O)N(C3CCN(Cc4ccccc4)CC3)CC(=O)N12 (some centres not stated)	-5	-11	-6	-96	-2	-2	x	x
O=C(OCc1ccccc1)N1C=CC2CC1c1c(Cl)cccc12 (configuration not stated)	x	-3	x	x	x	x	x	x
CC1=CC(C)(C)N(C(=O)c2ccccc2)c2ccccc21	5	2	0	-3	6	-10	x	x
O=c1c2ccccc2nnn1CSc1nnc(Nc2ccccc2)s1	36*	-6	-12	-10	5	8	13	16
C=CCOc1ccc(-c2nc3c(c(=O)[nH]c(=O)n3Cc3ccccc3)n2CCCOC)cc1	29*	3	5	-12	16	-7	-2	-3
CCOc1cc(N2CCOCC2)c(OCC)cc1NC(=O)c1cc(S(=O)(=O)N2CCOCC2)ccc1Cl	x	-14	x	x	x	x	x	x
O=C1CCCC(O)=C1N=Nc1ccc(Cl)c(Cl)c1	5	12	-7	14	3	0	x	x
Nc1nc(-c2ccc3c(c2)CCCC3)cs1	53*	26	-8	4	-17	6	7	-6
COc1ccc(CCC(=O)Nc2ccc(S(=O)(=O)Nc3ncccn3)cc2)cc1	x	-5	x	x	3	x	x	x
COc1ccc(-n2nc(C(=O)NCc3ccco3)c3ccccc3c2=O)cc1	7	-4	1	-3	7	-10	x	x
O=C(Nc1ccc(F)cc1)N(Cc1ccco1)Cc1cc2cc3c(cc2[nH]c1=O)OCO3	28*	17	14	-4	0	1	12	5
CC1CN(S(=O)(=O)c2cccc(C(=O)N=c3sccn3C)c2)CC(C)O1 (configuration not stated)	-1	-8	x	x	3	x	x	x
CCCC(=O)N(Cc1cc(=O)[nH]c2ccccc12)c1ccccc1OC	28*	5	-11	-2	-5	4	-2	3
Cc1sc2ncnc(SCC(=O)NNC(=O)COc3cccc4ccccc34)c2c1C	119*	0	2	-4	17	-1	98*	-11
